Laboratory results as given in PubChem BioAssay AID2657 (Broad Institute, 2010).

Tested on: platelets, SFLLRN actin polymerization, FITC-phalloidin flow
Assay: blockers of PAR1 peptide-driven F-actin formation – cell-based, FITC-phalloidin flow cytometry, repeated runs, selectivity assay for platelet granule secretion inhibitor project, late-stage follow-up (AID 2657)
Settings: at 10 µM; hits give high values
Procedure, shortened: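 Test system: Gel-filtered platelets | Also added: SFLLRN agonist peptide at 5 µM, or no agonist | Dosing: 10 µM compound, single dose | Times: Compound 20 min then SFLLRN 15 min, both 37 °C | Detection: Flow cytometry of fixed, permeabilized platelets stained with FITC-phalloidin | Controls: DMSO-only wells at 0.3% as neutral control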

`C/C(=N/NC(=O)C1CCCC1)c1ccc(NC(=O)C(F)(F)F)cc1` was tested, and the inhibition was 73.5%.

With `Cc1ccc(-n2c(N)c(C#N)c(-c3ccccc3)c(C#N)c2=O)cc1` the inhibition was 99%.
